Screening data as filed in PubChem BioAssay.
SUMO1 PPI mod: SUMO1-SIM interaction modulation. P63165. inhibition, % at 20 µM. SUMO1 binding to a labelled peptide, TR-FRET, 1 h. AID 602429. 0.33% of 360,000 active; in the data active = inhibition above about 37%
Target sequence (P63165 whole entry, looked up): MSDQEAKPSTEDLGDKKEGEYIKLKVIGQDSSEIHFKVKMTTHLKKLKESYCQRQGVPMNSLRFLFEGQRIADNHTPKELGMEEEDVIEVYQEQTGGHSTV
LMPTP block: blocks human LMPTP phosphatase. AID 651560. P24666. recombinant LMPTP-A, OMFP fluorogenic substrate, fluorescence intensity. inhibition, % at 20 µM. 0.22% of 360,000 active;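 active = compounds that cut the enzyme signal by at least half of the control window in the single-dose screen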
Target sequence (P24666 whole entry, looked up): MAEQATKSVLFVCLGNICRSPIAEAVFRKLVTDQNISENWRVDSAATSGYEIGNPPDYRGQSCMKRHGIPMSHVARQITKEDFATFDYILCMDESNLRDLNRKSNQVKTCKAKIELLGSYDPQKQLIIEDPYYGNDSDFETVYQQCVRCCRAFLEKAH
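material = LMPTP-A | quantity = 0.625 nM enzyme | reagent = OMFP substrate, 400 µM final | buffer or medium = Bis-Tris pH 6.0, DTT, detergent | detection = endpoint fluorescence intensity from OMFP dephosphorylation | dosing = single 20 µM dose | read-out basis = % inhibition relative to no-enzyme and uninhibited control wells | control set = no-enzyme and uninhibited controls | timing = 50 min at room temperature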
FAS-TE inh: inhibitors of human fatty acid synthase thioesterase domain | P49327 | recombinant FAS-TE, OMFH fluorogenic substrate, fluorescence endpoint | inhibition, % at 15 µM | 0.67% of 360,000 active | AID 602261;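 active = compounds whose normalised, plate-corrected inhibition of enzyme fluorescence in the single-dose primary screen is 50% or more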
Scp1 inh: inhibitors of human Scp-1 phosphatase; inhibition, % at 20 µM; Q9GZU7; 0.88% of 340,000 active; AID 493091; Recombinant Scp1, phosphopeptide, malachite green phosphate absorbance;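 active = inhibition above about 50% at 20 µM, limit read from the data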
Target sequence (Q9GZU7 76-261 limits assumed): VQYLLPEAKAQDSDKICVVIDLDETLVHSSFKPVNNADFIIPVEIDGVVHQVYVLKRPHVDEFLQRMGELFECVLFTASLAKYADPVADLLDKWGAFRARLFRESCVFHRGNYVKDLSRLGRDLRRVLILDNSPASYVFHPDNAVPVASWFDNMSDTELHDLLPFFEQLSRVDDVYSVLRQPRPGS
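Material – SCP-1 phosphatase catalytic domain, residues 76-261 · Buffer or medium – Acidic Tris acetate buffer with magnesium and detergent · Also added – Phospho 17-mer peptide substrate · Compound – single 20 µM dose, 1% DMSO · Times – 45 min room-temperature reaction, 5 min colour, 30 min stabiliser · Technique – Phosphate-binding colour reagent, absorbance read at 630 nm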
STEP inh: blocks human striatal-enriched tyrosine phosphatase. P54829. recombinant STEP, OMFP fluorogenic substrate, fluorescence. inhibition, % at 20 µM. 0.25% of 360,000 active. AID 588621;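 active = inhibition at 20 µM, scaled per plate between control wells, above about 37%, limit read from the data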
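material = STEP tyrosine phosphatase | reagent = fluorogenic phosphatase substrate OMFP at 25 µM final | doses = single compound dose of 20 µM, 1% DMSO final | schedule = 20 min reaction, room temperature, in the dark | measured by = fluorescence, 480/540 nm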
Large screens that a line does not name were inactive. Most compounds without a hit are left out; they make up all but 1.9% or so of the library.

Cc1ccccc1C(=O)NN1C(=O)CSC1=S	none
COc1ccccc1-n1c(=O)c(C#N)c(-c2ccc([N+](=O)[O-])cc2)c2cc(C(=O)c3cc(F)ccc3O)cnc21	none
CCOC(=O)Cc1csc(-n2sc3ccccc3c2=O)n1	Scp1 inh 74
N#CC1=C2SCN(Cc3ccccc3)CN2C(=O)CC1c1ccc2c(c1)OCO2 (configuration not stated)	none
Nc1c(/C=C2/C=CC(=O)C(O)=C2)c(=O)nc2sc(CC(=O)N3CCCC3)nn12	Scp1 inh 88
c1ccc(CNc2nc(NCc3cccs3)nc3ccsc23)cc1	none (no result: Scp1 inh)
O=C(O)c1cc(O)c2c(c1)[C@@H]([C@H]1c3cc(C(=O)O)cc(O)c3C(=O)c3c(O[C@@H]4O[C@H](CO)[C@@H](O)[C@H](O)[C@H]4O)cccc31)c1cccc(O[C@@H]3O[C@H](CO)[C@@H](O)[C@H](O)[C@H]3O)c1C2=O	Scp1 inh 86 (no result: SUMO1 PPI mod, LMPTP block, FAS-TE inh, STEP inh)
CCCN1C(=O)CC(c2ccc(OC)c(OC)c2)C1=O (configuration not stated)	LMPTP block 47 (no result: Scp1 inh)
CC1Oc2cc3oc4c(O)c(O)ccc4c(=O)c3c(O)c2C1(C)C (configuration not stated)	FAS-TE inh 52
Cc1ccc(-n2nc3c(N4CCC(C(=O)NCc5ccc(C)o5)CC4)nnc(C)c3c2C)cc1	LMPTP block 65
COc1cccc2c1C(=O)c1c(O)c3c(c(O)c1C2=O)C[C@@](O)(C(=O)CO)C[C@@H]3O[C@H]1C[C@H](N)[C@@H](O)[C@H](C)O1	SUMO1 PPI mod 97.0
Cc1ccc(-c2nc(NCc3cccnc3)c3ccccc3n2)cc1	LMPTP block 63
CCN(CC(=O)Nc1ccccc1OC)C(=O)CCc1ccccc1	SUMO1 PPI mod 40
COc1ccc(NC(=O)/C(C#N)=C/c2c(C)nn(-c3ccc(F)cc3)c2Cl)cc1Cl	none
CN(C(=O)COC(=O)c1ccc(-c2ccc(O)cc2)cc1)C1CCS(=O)(=O)C1 (configuration not stated)	SUMO1 PPI mod 38.6
Cc1cnc(CN(C)C(=O)C2CCC(=O)N(CCc3ccc(Cl)cc3)C2)[nH]1 (configuration not stated)	SUMO1 PPI mod 40 (no result: Scp1 inh)
CCCOc1ccc(C(=O)Nc2ccc3c(c2)OCCO3)cc1	none
Cc1cc(=O)[nH]c(SCC(=O)NCc2ccco2)n1	Scp1 inh 67
CCCc1c(C)[nH]c2ccc(C(=O)O)cc2c1=S	SUMO1 PPI mod 96
COC1=CC(=O)OC(c2ccc(C(F)(F)F)cc2)C1 (configuration not stated)	none (no result: FAS-TE inh, Scp1 inh, STEP inh)
COc1ccc2c3c(n(C(=O)OC(C)(C)C)c2c1)C1CC=C(COC(C)=O)CN1CC3 (configuration not stated)	none (no result: FAS-TE inh, Scp1 inh, STEP inh)
S=C(NCCCN1CCOCC1)Nc1ccc(Cl)cc1	none
COc1ccc2nc(C)cc(SCC(=O)N/N=C/c3ccc(O)c(O)c3)c2c1	LMPTP block 57
Cc1cc2nc3ccc(=[N+](C)C)cc-3sc2cc1N	SUMO1 PPI mod 54
O=C(O)C1C2C=CC(C2)C1C(=O)NCc1cccnc1 (configuration not stated)	none
CN(c1ccc(C(=O)NCc2cccnc2)cc1)S(=O)(=O)c1ccc(Cl)cc1	none
Cc1cccc(C2=NN(c3ccc(Br)cc3)[C@@H](C(=O)N3CCOC3=O)[C@@H]2c2ccccc2)c1	FAS-TE inh 72
CN(C)c1ccc(C#Cc2ccc3cc(CCO)oc(=O)c3c2)cc1	LMPTP block 68, STEP inh 97
Cc1ccc(NS(=O)(=O)c2cc(OCC(N)=O)c(C)cc2Cl)cc1	none
O=C(COC(=O)/C=C/c1ccc(Br)o1)Nc1ccc2[nH]c(=O)[nH]c2c1	SUMO1 PPI mod 104.0 (no result: Scp1 inh)
O=C(Nc1ccccc1)Nc1cc(OCC(F)(F)F)cc(OCC(F)(F)F)c1	FAS-TE inh 52
COc1ccc(NC(=O)c2sc3nc(C)cc(C)c3c2N)cc1	none
N#CC1=C2SCN(Cc3ccccc3)CN2C(=O)CC1c1cccs1 (configuration not stated)	STEP inh 48.3
O=c1cc(SCc2ccccc2)nc[nH]1	none
COc1cc(/C=C2\SC(=S)N(NS(=O)(=O)c3ccccc3)C2=O)ccc1O	Scp1 inh 60.2
O=C(Nc1cccc(S(=O)(=O)NC2=NCCC2)c1)c1cc(-c2ccco2)nc2ccccc12	LMPTP block 61, Scp1 inh 90
O=C(Nc1ccccc1F)NC1CC1	SUMO1 PPI mod 56
OC[C@@H]1CN(Cc2ccc3c(c2)OCO3)C[C@H](n2cnc3c(NCc4ccncc4)ncnc32)O1	none (no result: Scp1 inh)
COc1ccc(CNc2nc(-c3ccccc3)nc3ccccc23)cc1OC	LMPTP block 63
Cc1noc(C)c1COc1ccc(C(=O)OCC(=O)N2CC(=O)Nc3ccccc32)cc1	none
C[C@@H]1CN([C@@H](C)CO)C(=O)c2cc(N(C)C)ccc2O[C@@H](C)CCCCO[C@@H]1CN(C)Cc1ccc2c(c1)OCO2	none (no result: Scp1 inh)
CCc1noc(C)c1C(=O)Nc1cc(Cl)ccc1-n1cncn1	none
Nc1nc(-c2cc(O)ccc2[N+](=O)[O-])cc(-c2ccccc2)c1[N+](=O)[O-]	SUMO1 PPI mod 50
NS(=O)(=O)c1ccc(N=Nc2c(O)c(C(=O)O)cc3ccccc23)cc1	none
COc1ccc(-c2cc(C(=O)Nc3cc(Cl)ccc3O)no2)cc1	LMPTP block 66
Oc1ccc(/C=N/n2c(-c3ccccc3)n[nH]c2=S)cc1Br	none
COc1cccc(/C=N/NC(=O)c2cc3cc([N+](=O)[O-])ccc3s2)c1O	LMPTP block 88, STEP inh 97
Cc1ccc(-c2cc(N)n(-c3ccc(F)cc3)n2)cc1	none
Cc1cccc(NC(=O)CSCC(=O)Nc2cc(C(F)(F)F)ccc2N2CCOCC2)c1	none (no result: Scp1 inh)
CC1(C)C(=O)Nc2ccccc2N1C(=O)COc1ccc(C#N)cc1	none
